Measured values pooled from the literature.
Read-out: metabolic stability

C[C@H](Cn1cnc2c(N)ncnc21)OCP(=O)(O)OCCCOCCCCCCCCCCCCCCCC(F)(F)F.N  half-life (CD-1 mouse, liver microsomes; 3 µM, pH 7.4): > 120 min
Cc1nc2c(=O)n(C)c(=O)nc-2n(C)n1  half-life (mouse, liver microsomes): > 186 min
Nc1ncnc2c1c(Oc1cc(C(F)(F)F)ccn1)nn2C1CCC(F)(F)CC1  half-life (mouse, liver microsomes; 1 µM): ~25 min
C=C1NC(=O)[C@H](C)N(O)C(=O)[C@H]([C@@H](O)C(N)=O)N(C)C(=O)[C@H](C)OC(=O)[C@@H]2C[C@H](C)CN2C1=O  half-life (mouse, liver microsomes): > 120 min
C[C@]12CC[C@H]3[C@@H](CCC4=CC(=O)CC[C@@]43C)[C@@H]1CC[C@@H]2O  half-life (mouse, liver microsomes; 1 µM): 2.1 min
Nc1ncnc2c1c(Oc1cc(Cl)ccn1)nn2C1CCC(F)(F)CC1  half-life (mouse, liver microsomes; 1 µM): ~25 min
O=C(c1ccc(-n2sc3ncccc3c2=O)cc1)N1CCOCC1  half-life (mouse, liver microsomes): > 120 min
CN1CCCCC1Cn1cc(C(=O)c2cc([N+](=O)[O-])ccc2I)c2ccccc21 (racemic)  half-life (mouse, liver microsomes): 10.6 min
Cc1cc(C)nc(Nc2ncc(C(=O)NCCc3c(C)[nH]c4ccccc34)cn2)c1  half-life (CD-1 mouse, hepatocytes; 1 µM): 39 min
Cc1cnc(Nc2ccc(C(=O)NC3CCN(C(=O)COCCOCCOCC(=O)N4CCC(NC(=O)c5ccc(Nc6ncc(C)c(Nc7ccc(Cl)c(NS(=O)(=O)C(C)(C)C)c7)n6)cc5F)CC4)CC3)c(F)c2)nc1Nc1ccc(Cl)c(NS(=O)(=O)C(C)(C)C)c1  half-life (mouse, liver microsomes): 33 min
N=c1c2c(-c3ccccc3)c(-c3ccccc3)n(Cc3ccccc3)c2ncn1[C@H]1CC[C@H](O)CC1  half-life (mouse, liver S9; 1 µM): > 120 min
O=C(c1cc(-n2sc3ncccc3c2=O)ccc1Cl)N1CCOCC1  half-life (mouse, liver microsomes): > 120 min
CCCCCCCCCCCCCCCCOCCCOP(=O)(O)CO[C@H](C)Cn1cnc2c(N)ncnc21.N  half-life (CD-1 mouse, liver microsomes; 3 µM, pH 7.4): > 120 min
